# Columns and labels:
# Assay type in all cases: functional
# Escherichia coli = assay: In vitro for antibacterial activity against Gram-negative Escherichia coli […] JC-2.
# Outline: (§1)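 MIC in µg/mL, determined by a standard twofold serial dilution method on agar media.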
# Pseudomonas aeruginosa = assay: In vitro antibacterial activity against Gram-negative Pseudomonas aeruginosa V-1.; outline: as §1
# Staphylococcus aureus = assay: In vitro antibacterial activity against Gram-positive, Staphylococcus aureus 209 P; outline: as §1
SMILES,MIC (Escherichia coli) [µg/mL],MIC (Pseudomonas aeruginosa) [µg/mL],MIC (Staphylococcus aureus) [µg/mL]
CCN1CCN(c2cc3c(cc2F)c(=O)c(C(=O)O)cn3CC)CC1,0.1,3.13,
CCn1cc(C(=O)O)c(=O)c2cc(F)c(N3CCC(O)CC3)cc21,0.2,12.5,0.39
CCn1cc(C(=O)O)c(=O)c2cc(F)c(N3CCOCC3)cc21,0.2,12.5,0.78
CCn1cc(C(=O)O)c(=O)c2cc(SC)c(N3CCNCC3)cc21,0.78,12.5,25
CCn1cc(C(=O)O)c(=O)c2cc(F)c(N3CCN(Cc4ccc(N)cc4)CC3)cc21,,12.5,
CCn1cc(C(=O)O)c(=O)c2cc(Cl)c(N3CCN(C)CC3)cc21,0.78,25,1.56
CCn1cc(C(=O)O)c(=O)c2cc(F)c(N3CCN(C(=O)c4ccccc4)CC3)cc21,3.13,25,1.56
CCn1cc(C(=O)O)c(=O)c2cc(Br)c(N3CCN(C)CC3)cc21,0.39,100,1.56
CCn1cc(C(=O)O)c(=O)c2cc(F)c(N3CCCC3)cc21,0.39,12.5,0.2
CCn1cc(C(=O)O)c(=O)c2cc(F)c(N3CCC(C(N)=O)CC3)cc21,1.56,100,1.56
CN1CCN(c2cc3c(cc2F)c(=O)c(C(=O)O)cn3CCF)CC1,0.1,3.13,0.39
CCn1cc(C(=O)OC)c(=O)c2cc(F)c(N3CCNCC3)cc21,12.5,50,100
C=Cn1cc(C(=O)O)c(=O)c2cc(F)c(N3CCN(C)CC3)cc21,0.1,3.13,1.56
CCn1cc(C(=O)O)c(=O)c2cc(F)c(N3CCC(N(C)C)CC3)cc21,0.1,3.13,0.39
CCn1cc(C(=O)O)c(=O)c2ccc(N3CCNCC3)cc21,0.78,3.13,12.5
C=CCN1CCN(c2cc3c(cc2F)c(=O)c(C(=O)O)cn3CC)CC1,0.39,6.25,0.39
CCn1cc(C(=O)O)c(=O)c2cc(F)c(N3CCN(Cc4ccc([N+](=O)[O-])cc4)CC3)cc21,6.25,> 100,1.56
O=C(O)c1cn(Cc2ccccc2)c2cc(N3CCNCC3)c(F)cc2c1=O,0.78,1.56,1.56
CCn1cc(C(=O)O)c(=O)c2cc(F)c(N3CCN(Cc4ccccc4)CC3)cc21,0.78,50,0.39
CCn1cc(C(=O)O)c(=O)c2cc(C(C)=O)c(N3CCNCC3)cc21,100,> 100,100
CCn1cc(C(=O)O)c(=O)c2cc(F)c(N3CCN(CCO)CC3)cc21,0.1,6.25,0.78
CCn1cc(C(=O)O)c(=O)c2cc(F)c(N(C)C)cc21,0.39,50,0.78
CCn1cc(C(=O)O)c(=O)c2cc([N+](=O)[O-])c(N3CCNCC3)cc21,0.78,12.5,25
C=Cn1cc(C(=O)O)c(=O)c2cc(F)c(N3CCNCC3)cc21,0.1,0.39,3.13
CCn1cc(C(=O)O)c(=O)c2cc(F)c(Cl)cc21,1.56,100,12.5
